The EternaBench riboswitch data

Test system: MS2 coat protein
Experiment: apparent Kd, MS2 coat protein; higher = weaker binding; RNA-MaP array; FMN 200 µM where present
In short: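 In 100 mM Tris-HCl pH 7.5, 80 mM KCl, 4 mM MgCl2, BSA, DTT, yeast tRNA and Tween-20, SNAP-549-labelled MS2 coat protein was titrated from 0.7 or 1.5 nM, doubling to 3 µM, over designs transcribed by stalled E. coli RNA polymerase on Illumina sequencing-chip clusters. This was done first without ligand, then with ligand held constant. After green signal was normalised to red-channel RNA signal and control-cluster median Fmax, the apparent Kd was taken as the median of filtered per-cluster binding-curve fits.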

[1] = designed as: ON switch for flavin mononucleotide, no ligand
[2] = ligand present: flavin mononucleotide, designed as: ON switch for flavin mononucleotide
[3] = designed as: OFF switch for flavin mononucleotide, no ligand
[4] = ligand present: flavin mononucleotide, designed as: OFF switch for flavin mononucleotide

For “AAUUAAUUAAUACAUGAGGAUCACCCAUGUAAUUAUUAGAUCUAGGAUAUCAGCUCGAUUAGAGCUGAGAAGGAGAUCACAUGU”, the “apparent Kd” value [1] was 18.5 nM and the “apparent Kd” value [2] was 14.8 nM.
With “CUUGUGUGAGGAUAUCAGUAGUAGUACGAUAGUAUUACUGCUGAGAAGGCACAUGAGGAUCACCCAUGUUCUUC” the “apparent Kd” value [3] was 28.1 nM and the “apparent Kd” value [4] was 24.1 nM.
In the case of “UGAUAGGACAGAGGAUAUGCGUAUAGUUAUCUCUACAUGAGGAUCACCCAUGUAGAAGGCUGUCCUAUCUAAGUCGGAAACGAC”, the “apparent Kd” value [3] was 5.35 nM and the “apparent Kd” value [4] was 5.22 nM.
With “AUCAUGUAAGGAUAUCUUACAUGUAUCGAAAGAUACAGUUAAGAGAAGGUACAUGAGGAUCACCCAUGUAUAAC” the “apparent Kd” value [3] was 29 nM and the “apparent Kd” value [4] was 45.5 nM.
For “GACGUGUGAGGAUAUCCGAUGCCGGUCCGGAAGGUUCGGGUGGAGAAGGCACAUGAGGAUCACCCAUGUGUAAG”, the “apparent Kd” value [3] was 18 nM and the “apparent Kd” value [4] was 26.5 nM.
With “GUUAUACAUGAGGAUCACCCAUGUCAAUGUAGUCGAGGAUAUGGGUAGCUAUGAGGCGUACUAGAAGGCGAGGAGU” the “apparent Kd” value [1] was 77.8 nM and the “apparent Kd” value [2] was 160 nM.
With “UUGGACGUCGUAGGAUAUGUAGGAUAUUCCUACAUGAGGAUCACCCAUGUUGACAUUGAAGAAGGACAGAAGGACGAUGUCCAU” the “apparent Kd” value [1] was 87.7 nM and the “apparent Kd” value [2] was 5.02 nM.
In the case of “AACUCACAUGAGGAUCACCCAUGUGAGGAUAUGGUUUCGCUGGCCGUAGCCAGUGGAACCAGAAGGCGCAUGAU”, the “apparent Kd” value [3] was 20.1 nM and the “apparent Kd” value [4] was 20 nM.
With “CAGCGCUGUCGAGAGGAUAUGCGGUGAUGGACAUGAGGAUCACCCAUGUUAGCGAUGGCAUUACGGUAGAAGGCUCUACAGCUGC” the “apparent Kd” value [1] was 40.3 nM and the “apparent Kd” value [2] was 16.4 nM.
In the case of “CUCAUGUGAGGAUAUGUGAUCAACCUUCUAUAUAGAUGAUGACAGAAGGCACAUGAGGAUCACCCAUGUAGAUC”, the “apparent Kd” value [3] was 65.5 nM and the “apparent Kd” value [4] was 20.1 nM.
In the case of “UAUUUUUAUGUAAGGAUAUGGGUUUGGUUGCGGGCUUAGAAGGUACAUGAGGAUCACCCAUGUAUUUUGUGCAU”, the “apparent Kd” value [3] was 32.8 nM and the “apparent Kd” value [4] was 35.3 nM.
In the case of “AGACGGAGCUGAGGAUAUAUACAUGAGGAUCACCCAUGUAAGCUCCAGGAAACUGGAGCAAAUGUAUAGAAGGCAGCUCCGUCA”, the “apparent Kd” value [3] was 28 nM and the “apparent Kd” value [4] was 45.9 nM.
“ACAAUGUGGUAAGGAUAUCCAAUGGCAUCCCUAGGAGAAGGUAUCACAUGAGGAUCACCCAUGUGAAGGAUGGGUUAUCGCAAA” was tested, and the “apparent Kd” value [3] was 223 nM and the “apparent Kd” value [4] was 121 nM.
For “AGAAAGUGAGGAUAUACAUGAGGAUCACCCAUGUAGAACGAGAGUUAUAAAAAUGGAAGUAGAAGGCACAAAAG”, the “apparent Kd” value [3] was 34.3 nM and the “apparent Kd” value [4] was 37.1 nM.
“GUAGCAUACCGAGGAUAUUCAUAGAAUAAAUAAACAUGAGGAUCACCCAUGUGGCGAAAGCCUAGGGAGAAGGCGGAAUGCUAC” was tested, and the “apparent Kd” value [1] was 183 nM and the “apparent Kd” value [2] was 20.3 nM.
With “GCACGGUAAGUGAGGAUAUACCUCUGGAUACAGAGGUAGAAGGCACAUGAGGAUCACCCAUGUCUAAGCCGUGC” the “apparent Kd” value [3] was 17.1 nM and the “apparent Kd” value [4] was 24.1 nM.
With “AUUAUAUAGAAAGGAUAUUGAUUAUUAUUUUAACAUGAGGAUCACCCAUGUAGCCUUAUGUAUAACAAGAAGGUUCAUUUAUUA” the “apparent Kd” value [3] was 75.9 nM and the “apparent Kd” value [4] was 89.5 nM.
In the case of “UGGUGACGUUUCUUCUCGACAUGAGGAUCACCCAUGUAGACAGAGGAUAUCCGAGUUGCCAAUAUGGAGAAGGCUGACUGCGAA”, the “apparent Kd” value [3] was 6.6 nM and the “apparent Kd” value [4] was 8.32 nM.
In the case of “AGAUAACACCAGAAGGACAUGAGGAUCACCCAUGUAGGAUAUGGGCAUCACUCGAGAAAGAAACGACCAAAAGGACACGUGGUC”, the “apparent Kd” value [1] was 177 nM and the “apparent Kd” value [2] was 13.4 nM.
In the case of “AACCUGCGUGGAGGAUAUGAGUGGUUGGACGCAUCAGAAGGCCAGCAGCCACAUGAGGAUCACCCAUGUACAGACACAUGUUUC”, the “apparent Kd” value [1] was 245 nM and the “apparent Kd” value [2] was 95.1 nM.
“AUAGCUGGGAAGUAAACUCGUGCGGCAGAAGGGUGAUACUGGACAUGAGGAUCACCCAUGUGCACACAGGAUAUGCCCGCGAGC” was tested, and the “apparent Kd” value [1] was 207 nM and the “apparent Kd” value [2] was 35 nM.
In the case of “AUAUAUCAUACAGGAUAUACAUGAGGAUCACCCAUGUGUCCUCCAUAAUUGACACCAAUUAUGCUGUAGAAGGGUAUGAUAUAU”, the “apparent Kd” value [3] was 293 nM and the “apparent Kd” value [4] was 258 nM.
With “UUUUUGUUCAAGAAGGAUGUUUUAGUUUAGAUCAUAGGAUAUUGAUAUAUUGUAGACUCAUGUAACAUGAGGAUCACCCAUGUA” the “apparent Kd” value [1] was 101 nM and the “apparent Kd” value [2] was 65.4 nM.
